Experimental data reported in ChEMBL document CHEMBL1772938, “Optimization of 3-(phenylthio)quinolinium compounds against opportunistic fungal pathogens” (Eur J Med Chem, 2011).
In brackets after ≈: the same amount, converted by molar mass.

Assays:
Cryptococcus neoformans [1] = assay: Antimicrobial activity against Cryptococcus neoformans ATCC 90113 by CLSI method; assay type: functional
Procedure, shortened: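 C. neoformans in Sabouraud dextrose broth, inoculum per the 0.5 McFarland standard. Saline serial dilutions of DMSO samples were tested in duplicate, with a final top concentration of 20 μg/mL. OD 630 nm was read before and after incubation. IC50 was derived from % growth versus concentration. MIC was judged visually as the lowest concentration with no detectable growth. Amphotericin B served as the drug control.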

Candida albicans [2] = assay: Antimicrobial activity against Candida albicans ATCC 90028 by CLSI method; assay type: functional
Procedure, shortened: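 C. albicans inoculum was made to the 0.5 McFarland standard in Sabouraud dextrose broth or RPMI 1640. Samples came from DMSO stocks serially diluted in saline, in duplicate, starting at a final 20 μg/mL. Plates were read at OD 630 nm before and after incubation. IC50 came from the % growth versus concentration plot; MIC was the lowest concentration with no visible growth. Included: growth, solvent and blank controls, plus amphotericin B.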

Aspergillus fumigatus [3] = assay: Antimicrobial activity against Aspergillus fumigatus ATCC 90906 by CLSI method; assay type: functional
Procedure, shortened: (§1)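 Modified CLSI broth microdilution. DMSO stocks were serially diluted in saline and run in duplicate. Inoculum was set by the 0.5 McFarland standard in YM broth for MIC, or in RPMI-1640 + 5% Alamar Blue for IC50. The top final concentration was 20 μg/mL. Fluorescence (544ex/590em) was read before and after incubation. IC50 was taken from % growth versus concentration; MIC was read visually as no blue-to-pink change.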

Cryptococcus neoformans [4] = assay: Antimicrobial activity against Cryptococcus neoformans ATCC 90113 by alamar blue assay; assay type: functional, organism-based
Candida albicans [5] = assay: Antimicrobial activity against Candida albicans ATCC 90028 by alamar blue assay; assay type: functional, organism-based
Aspergillus fumigatus [6] = assay: Antimicrobial activity against Aspergillus fumigatus ATCC 90906 by alamar blue assay; assay type: functional, organism-based; procedure, shortened: as §1
Nakaseomyces glabratus [7] = assay: Antimicrobial activity against Candida glabrata ATCC 90030 by CLSI method; assay type: functional
Procedure, shortened: (§2)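 Modified CLSI microdilution. DMSO samples were serially diluted in saline and tested in duplicate against inoculum adjusted by the 0.5 McFarland standard. The final test range started at 20 μg/mL. Plates were read before and after incubation. IC50 came from % growth versus concentration; MIC was the lowest concentration without visible growth. Growth, solvent, blank and amphotericin B controls were on each plate.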

Pichia kudriavzevii [8] = assay: Antimicrobial activity against Candida krusei ATCC 6258 by CLSI method; assay type: functional; procedure, shortened: as §2
Nakaseomyces glabratus [9] = assay: Antimicrobial activity against Candida glabrata ATCC 90030 by alamar blue assay; assay type: functional, organism-based
Pichia kudriavzevii [10] = assay: Antimicrobial activity against Candida krusei ATCC 6258 by alamar blue assay; assay type: functional, organism-based
[11] = Cytotoxicity against african green monkey Vero cells after 48 hrs by neutral red assay; assay type: cell-based; settings: chlorocebus sabaeus, read-out: TC50
Procedure, shortened: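 VERO kidney cells were seeded at 25,000 cells/well and incubated 24 h. Samples were added up to 10 μg/mL and incubated a further 48 h. Viable cells were counted by neutral red uptake. IC50 came from growth-inhibition dose curves. Doxorubicin was the positive control and DMSO the vehicle control.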

[12] = Selectivity index, ratio of TC50 for african green monkey Vero cells to IC50 for Cryptococcus neoformans ATCC 90113; assay type: toxicity, cell-based; settings: read-out: Selectivity Index

| Compound | MFC (Cryptococcus neoformans [1]) | MIC (Cryptococcus neoformans [1]) | MFC (Candida albicans [2]) | MIC (Candida albicans [2]) | MFC (Aspergillus fumigatus [3]) | MIC (Aspergillus fumigatus [3]) | IC50 (Cryptococcus neoformans [4]) | IC50 (Candida albicans [5]) | IC50 (Aspergillus fumigatus [6]) | MFC (Nakaseomyces glabratus [7]) | MIC (Nakaseomyces glabratus [7]) | MFC (Pichia kudriavzevii [8]) | MIC (Pichia kudriavzevii [8]) | IC50 (Nakaseomyces glabratus [9]) | IC50 (Pichia kudriavzevii [10]) | CC50 at 48 h [11] | selectivity ratio [12] |
| --- | --- | --- | --- | --- | --- | --- | --- | --- | --- | --- | --- | --- | --- | --- | --- | --- | --- |
| Fc1cccc(Sc2cc3ccccc3[n+](CCCCCC3CCCCC3)c2)c1.[I-] | 2.5 µg/mL | 0.6 µg/mL | 10 µg/mL | 5 µg/mL | 20 µg/mL | 10 µg/mL | 0.5 µg/mL | 2.7 µg/mL | 5.3 µg/mL | 20 µg/mL | 20 µg/mL | 1.3 µg/mL | 0.6 µg/mL | 12 µg/mL | 0.3 µg/mL | 6.6 µg/mL | 13 |
| Cc1cccc(Sc2cc3ccccc3[n+](CCCCCc3ccccc3)c2)c1.[I-] | 20 µg/mL | 2.5 µg/mL | > 20 µg/mL | > 20 µg/mL | > 20 µg/mL | > 20 µg/mL | 1.4 µg/mL | > 20 µg/mL | 20 µg/mL | – | – | – | – | – | – | 8.8 µg/mL | – |
| Cc1ccccc1Sc1cc2ccccc2[n+](CCCCCC2CCCCC2)c1.[I-] | 1.3 µg/mL | 0.6 µg/mL | 10 µg/mL | 5 µg/mL | > 20 µg/mL | 10 µg/mL | 0.3 µg/mL | 1.7 µg/mL | 4.8 µg/mL | 20 µg/mL | 20 µg/mL | 1.3 µg/mL | 1.3 µg/mL | 13 µg/mL | 0.6 µg/mL | 4 µg/mL | 13 |
| Cc1ccc(Sc2cc3ccccc3[n+](CCCCCC3CCCCC3)c2)cc1.[I-] | 1.3 µg/mL | 0.3 µg/mL | 5 µg/mL | 2.5 µg/mL | 5 µg/mL | 5 µg/mL | 0.2 µg/mL | 1.3 µg/mL | 2.7 µg/mL | 10 µg/mL | 10 µg/mL | 1.3 µg/mL | 0.6 µg/mL | 5.5 µg/mL | 0.5 µg/mL | 2.8 µg/mL | 14 |
| Oc1ccccc1Sc1cc2ccccc2[n+](CCCCCC2CCCCC2)c1.[I-] | 1.3 µg/mL | 1.3 µg/mL | 20 µg/mL | 10 µg/mL | > 20 µg/mL | 10 µg/mL | 1 µg/mL | 4.7 µg/mL | 3.9 µg/mL | > 20 µg/mL | 20 µg/mL | 10 µg/mL | 10 µg/mL | 12 µg/mL | 4.4 µg/mL | 9.3 µg/mL | 9.3 |
| C[C@@H]1[C@H](O)[C@@H](C)/C=C/C=C/C=C/C=C/C=C/C=C/C=C/[C@H](O[C@@H]2O[C@H](C)[C@@H](O)[C@H](N)[C@@H]2O)C[C@@H]2O[C@](O)(C[C@@H](O)C[C@@H](O)[C@H](O)CC[C@@H](O)C[C@@H](O)CC(=O)O[C@H]1C)C[C@H](O)[C@H]2C(=O)O [AMPHOTERICIN B] | 5 µg/mL (≈ 5.41 µM) | 1.3 µg/mL (≈ 1.41 µM) | 1.3 µg/mL (≈ 1.41 µM) | 1.3 µg/mL (≈ 1.41 µM) | 5 µg/mL (≈ 5.41 µM) | 1.3 µg/mL (≈ 1.41 µM) | – | – | – | 2.5 µg/mL (≈ 2.71 µM) | 1.3 µg/mL (≈ 1.41 µM) | 2.5 µg/mL (≈ 2.71 µM) | 2.5 µg/mL (≈ 2.71 µM) | 0.6 µg/mL (≈ 0.649 µM) | 0.9 µg/mL (≈ 0.974 µM) | 6.5 µg/mL (≈ 7.03 µM) | 14 |
| Cc1ccc(Sc2cc3ccccc3[n+](CCCCCc3ccccc3)c2)cc1.[I-] | 5 µg/mL | 2.5 µg/mL | > 20 µg/mL | > 20 µg/mL | > 20 µg/mL | > 20 µg/mL | 1.2 µg/mL | > 20 µg/mL | 16 µg/mL | – | – | – | – | – | – | 4.2 µg/mL | – |
| Brc1cccc(Sc2cc3ccccc3[n+](CCCCCc3ccccc3)c2)c1.[I-] | 10 µg/mL | 5 µg/mL | > 20 µg/mL | 20 µg/mL | > 20 µg/mL | 10 µg/mL | 2 µg/mL | 10 µg/mL | 2.5 µg/mL | – | – | – | – | – | – | > 10 µg/mL | – |
| Brc1ccccc1Sc1cc2ccccc2[n+](CCCCCc2ccccc2)c1.[I-] | 20 µg/mL | 5 µg/mL | > 20 µg/mL | 20 µg/mL | > 20 µg/mL | 2.5 µg/mL | 3 µg/mL | 10 µg/mL | 1 µg/mL | – | – | – | – | – | – | 10 µg/mL | – |
| [I-].c1ccc(CCCCC[n+]2cc(Sc3ccccc3)cc3ccccc32)cc1 | > 20 µg/mL | 5 µg/mL | > 20 µg/mL | 10 µg/mL | > 20 µg/mL | 1.3 µg/mL | – | – | – | – | – | – | – | – | – | – | – |
| COc1ccccc1Sc1cc2ccccc2[n+](CCCCCc2ccccc2)c1.[I-] | > 20 µg/mL | > 20 µg/mL | > 20 µg/mL | > 20 µg/mL | > 20 µg/mL | > 20 µg/mL | 15 µg/mL | > 20 µg/mL | 8 µg/mL | – | – | – | – | – | – | 4.3 µg/mL | – |
| [I-].c1ccc(Sc2cc3ccccc3[n+](CCCCCC3CCCCC3)c2)cc1 | 2.5 µg/mL | 1.3 µg/mL | 10 µg/mL | 5 µg/mL | > 20 µg/mL | 10 µg/mL | – | – | – | 20 µg/mL | 20 µg/mL | 2.5 µg/mL | 1.3 µg/mL | 15 µg/mL | – | 4.6 µg/mL | 9.2 |
| COc1cccc(Sc2cc3ccccc3[n+](CCCCCc3ccccc3)c2)c1.[I-] | > 20 µg/mL | 20 µg/mL | > 20 µg/mL | > 20 µg/mL | > 20 µg/mL | 5 µg/mL | 10 µg/mL | > 20 µg/mL | 3.5 µg/mL | – | – | – | – | – | – | > 10 µg/mL | – |
| FC(F)(F)c1ccc(Sc2cc3ccccc3[n+](CCCCCc3ccccc3)c2)cc1.[I-] | 10 µg/mL | 5 µg/mL | > 20 µg/mL | 20 µg/mL | > 20 µg/mL | > 20 µg/mL | 2.7 µg/mL | 11 µg/mL | 15 µg/mL | – | – | – | – | – | – | 10 µg/mL | – |
| COc1ccc(Sc2cc3ccccc3[n+](CCCCCc3ccccc3)c2)cc1.[I-] | < 20 µg/mL | 20 µg/mL | > 20 µg/mL | > 20 µg/mL | > 20 µg/mL | 20 µg/mL | 15 µg/mL | > 20 µg/mL | 4.5 µg/mL | – | – | – | – | – | – | 10 µg/mL | – |
